From ChEMBL document CHEMBL4043093, “2-Oxo-3, 4-dihydropyrimido[4, 5-d]pyrimidinyl derivatives as new irreversible pan fibroblast growth factor receptor (FGFR) inhibitors” (Eur J Med Chem, 2017)

What was measured:
[1] = test system: Tyrosine-protein kinase ABL1 (Homo sapiens), P00519 [T315I]; assay: Inhibition of human non-phosphorylated ABL1 T315I mutant (S229 to K512 residues) expressed in HEK293 cells assessed as residual activity at 1000 nM after 30 mins by Kinomescan method relative to control; assay type: cell-based
How it was run: (§1)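 KINOMEscan binding panel of 456 kinases, with the test compound at a single concentration of 1 µM. Read-out is Percent Control.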

[2] = test system: ALK tyrosine kinase receptor (Homo sapiens), Q9UM73 [C1156Y]; assay: Inhibition of wild-type human partial length ALK C1156Y mutant (I1088 to E1409 residues) expressed in HEK293 cells assessed as residual activity at 1000 nM after 30 mins by Kinomescan method relative to control; assay type: cell-based
Sequence of ALK tyrosine kinase receptor (Homo sapiens), Q9UM73 [C1156Y] (Q9UM73 whole entry C1156Y, looked up, the tested form may be a part): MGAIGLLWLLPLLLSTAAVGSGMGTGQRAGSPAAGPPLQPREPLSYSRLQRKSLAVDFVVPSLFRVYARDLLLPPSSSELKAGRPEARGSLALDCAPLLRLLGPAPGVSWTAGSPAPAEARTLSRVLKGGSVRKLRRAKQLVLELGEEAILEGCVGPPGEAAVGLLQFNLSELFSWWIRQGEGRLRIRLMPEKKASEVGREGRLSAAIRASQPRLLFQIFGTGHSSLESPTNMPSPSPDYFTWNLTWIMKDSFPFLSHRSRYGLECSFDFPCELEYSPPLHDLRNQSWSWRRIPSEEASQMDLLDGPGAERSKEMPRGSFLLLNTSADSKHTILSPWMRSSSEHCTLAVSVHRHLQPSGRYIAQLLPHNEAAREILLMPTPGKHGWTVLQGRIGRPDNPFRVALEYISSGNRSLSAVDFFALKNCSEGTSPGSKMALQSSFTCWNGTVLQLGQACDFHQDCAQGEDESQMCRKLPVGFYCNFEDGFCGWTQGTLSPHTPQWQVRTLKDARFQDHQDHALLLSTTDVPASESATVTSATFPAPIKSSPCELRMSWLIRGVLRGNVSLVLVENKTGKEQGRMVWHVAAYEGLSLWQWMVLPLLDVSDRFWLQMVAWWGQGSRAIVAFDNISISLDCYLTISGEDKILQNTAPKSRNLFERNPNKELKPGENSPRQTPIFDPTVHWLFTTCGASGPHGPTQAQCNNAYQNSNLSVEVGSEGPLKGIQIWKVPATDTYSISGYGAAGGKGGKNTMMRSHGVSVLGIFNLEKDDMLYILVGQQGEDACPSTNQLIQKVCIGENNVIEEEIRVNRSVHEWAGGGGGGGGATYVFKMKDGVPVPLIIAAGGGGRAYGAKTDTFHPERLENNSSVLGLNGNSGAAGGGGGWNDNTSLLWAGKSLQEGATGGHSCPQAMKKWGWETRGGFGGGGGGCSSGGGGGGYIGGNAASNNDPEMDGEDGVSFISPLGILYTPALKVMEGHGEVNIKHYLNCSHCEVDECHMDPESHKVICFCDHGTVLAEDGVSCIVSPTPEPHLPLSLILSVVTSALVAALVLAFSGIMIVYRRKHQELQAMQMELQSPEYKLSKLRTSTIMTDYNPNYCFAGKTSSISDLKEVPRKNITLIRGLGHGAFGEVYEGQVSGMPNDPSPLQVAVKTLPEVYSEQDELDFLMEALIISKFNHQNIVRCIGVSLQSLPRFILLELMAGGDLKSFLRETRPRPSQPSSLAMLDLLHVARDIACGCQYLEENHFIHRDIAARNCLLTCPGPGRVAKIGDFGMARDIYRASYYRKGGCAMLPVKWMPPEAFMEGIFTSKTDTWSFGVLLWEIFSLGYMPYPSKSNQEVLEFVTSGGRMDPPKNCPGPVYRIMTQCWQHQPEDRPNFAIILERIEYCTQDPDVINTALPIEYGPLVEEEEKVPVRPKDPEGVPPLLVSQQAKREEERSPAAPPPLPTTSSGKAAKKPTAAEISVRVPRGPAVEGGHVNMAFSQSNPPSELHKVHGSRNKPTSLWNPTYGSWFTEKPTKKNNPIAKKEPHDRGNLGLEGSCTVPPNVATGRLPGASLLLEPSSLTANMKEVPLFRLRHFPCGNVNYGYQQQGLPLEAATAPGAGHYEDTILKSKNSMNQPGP

[3] = target: Calcium/calmodulin-dependent protein kinase type 1B (Homo sapiens) (UniProt Q6P2M8); assay: Inhibition of wild-type human partial length CAMK1B (W9 to A311 residues) expressed in HEK293 cells assessed as residual activity at 1000 nM after 30 mins by Kinomescan method relative to control; assay type: cell-based
[4] = target: Calcium/calmodulin-dependent protein kinase type 1G (Homo sapiens) (UniProt Q96NX5); assay: Inhibition of wild-type human partial length CAMK1G (M1 to A342 residues) expressed in Escherichia coli BL21 assessed as residual activity at 1000 nM after 30 mins by Kinomescan method relative to control
[5] = target: Calcium/calmodulin-dependent protein kinase type IV (Homo sapiens) (UniProt Q16566); assay: Inhibition of wild-type human partial length CAMK4 (A22 to A322 residues) expressed in Escherichia coli BL21 assessed as residual activity at 1000 nM after 30 mins by Kinomescan method relative to control
Sequence of Calcium/calmodulin-dependent protein kinase type IV (Homo sapiens) (Q16566 whole entry, the tested form may be a part): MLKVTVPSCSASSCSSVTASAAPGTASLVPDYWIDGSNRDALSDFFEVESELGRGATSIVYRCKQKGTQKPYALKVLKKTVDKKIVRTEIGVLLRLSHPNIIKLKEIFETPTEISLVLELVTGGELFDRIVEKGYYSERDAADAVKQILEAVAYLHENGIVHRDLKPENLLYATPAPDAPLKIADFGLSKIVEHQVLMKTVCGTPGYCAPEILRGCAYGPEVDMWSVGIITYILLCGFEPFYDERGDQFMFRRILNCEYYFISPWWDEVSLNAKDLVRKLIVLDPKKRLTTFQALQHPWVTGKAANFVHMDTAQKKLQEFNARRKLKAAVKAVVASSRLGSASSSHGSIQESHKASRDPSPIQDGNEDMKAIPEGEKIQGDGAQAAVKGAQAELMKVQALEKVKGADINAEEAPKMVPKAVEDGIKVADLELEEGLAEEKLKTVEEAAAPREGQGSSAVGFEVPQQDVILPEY

[6] = target: Cyclin-dependent kinase 4 (Homo sapiens) (UniProt P11802); assay: Inhibition of wild-type human full length CDK4 (M1 to E303 residues) expressed in HEK293 cells assessed as residual activity at 1000 nM after 30 mins by Kinomescan method relative to control; assay type: cell-based
Sequence of Cyclin-dependent kinase 4 (Homo sapiens) (P11802 whole entry, the tested form may be a part): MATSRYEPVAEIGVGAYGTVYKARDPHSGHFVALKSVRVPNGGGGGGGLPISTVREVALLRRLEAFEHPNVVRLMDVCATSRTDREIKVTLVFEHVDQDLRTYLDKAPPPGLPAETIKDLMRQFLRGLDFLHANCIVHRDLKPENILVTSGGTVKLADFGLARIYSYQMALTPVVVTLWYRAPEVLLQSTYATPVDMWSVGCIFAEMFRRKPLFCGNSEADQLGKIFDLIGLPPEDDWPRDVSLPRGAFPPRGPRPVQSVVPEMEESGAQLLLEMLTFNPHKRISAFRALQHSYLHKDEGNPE
How it was run: (§2)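 Single-point screen at a fixed 1 µM, run within a 456-kinase DiscoveRx KINOMEscan panel. Each kinase's read-out is Percent Control, i.e. signal relative to a control without compound. Hits were scored by a Percent Control < 35 cut-off, and an S(35) selectivity score was calculated across the non-mutant kinases.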

[7] = target: Cyclin-dependent kinase 8 (Homo sapiens) (UniProt P49336); assay: Inhibition of wild-type human partial length CDK8 (M1 to T360 residues) expressed in Escherichia coli BL21 assessed as residual activity at 1000 nM after 30 mins by Kinomescan method relative to control
Sequence of Cyclin-dependent kinase 8 (Homo sapiens) (P49336 whole entry, the tested form may be a part): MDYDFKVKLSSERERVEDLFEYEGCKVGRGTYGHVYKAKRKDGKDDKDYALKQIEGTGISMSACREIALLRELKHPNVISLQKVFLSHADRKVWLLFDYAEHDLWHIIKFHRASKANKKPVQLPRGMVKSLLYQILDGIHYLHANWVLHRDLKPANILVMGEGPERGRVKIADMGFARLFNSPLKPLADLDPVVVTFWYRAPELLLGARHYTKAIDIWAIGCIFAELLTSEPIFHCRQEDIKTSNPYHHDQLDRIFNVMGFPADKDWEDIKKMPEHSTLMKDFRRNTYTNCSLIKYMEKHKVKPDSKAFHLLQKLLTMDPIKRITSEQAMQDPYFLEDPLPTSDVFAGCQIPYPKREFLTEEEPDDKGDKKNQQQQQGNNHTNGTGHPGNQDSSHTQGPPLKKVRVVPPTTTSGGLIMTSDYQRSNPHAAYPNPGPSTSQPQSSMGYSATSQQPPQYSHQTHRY

[8] = target: Ephrin type-A receptor 5 (Homo sapiens) (UniProt P54756); assay: Inhibition of wild-type human partial length EPHA5 (T627 to V930 residues) expressed in Escherichia coli BL21 assessed as residual activity at 1000 nM after 30 mins by Kinomescan method relative to control
[9] = target: Fibroblast growth factor receptor 4 (Homo sapiens, UniProt P22455); assay: Inhibition of wild-type human partial length FGFR4 (G402 to E713 residues) expressed in Escherichia coli BL21 assessed as residual activity at 1000 nM after 30 mins by Kinomescan method relative to control
[10] = test system: Receptor-type tyrosine-protein kinase FLT3 (Homo sapiens), P36888 [D835V]; assay: Inhibition of human partial length FLT3 D835V mutant (V592 to Y969 residues) expressed in Escherichia coli BL21 assessed as residual activity at 1000 nM after 30 mins by Kinomescan method relative to control; how it was run: as §1
[11] = target: Glycogen synthase kinase-3 beta (Homo sapiens) (UniProt P49841); assay: Inhibition of wild-type human full length GSK3B (M1 to T433 residues) expressed in HEK293 cells assessed as residual activity at 1000 nM after 30 mins by Kinomescan method relative to control; assay type: cell-based
Sequence of Glycogen synthase kinase-3 beta (Homo sapiens) (P49841 whole entry, looked up, the tested form may be a part): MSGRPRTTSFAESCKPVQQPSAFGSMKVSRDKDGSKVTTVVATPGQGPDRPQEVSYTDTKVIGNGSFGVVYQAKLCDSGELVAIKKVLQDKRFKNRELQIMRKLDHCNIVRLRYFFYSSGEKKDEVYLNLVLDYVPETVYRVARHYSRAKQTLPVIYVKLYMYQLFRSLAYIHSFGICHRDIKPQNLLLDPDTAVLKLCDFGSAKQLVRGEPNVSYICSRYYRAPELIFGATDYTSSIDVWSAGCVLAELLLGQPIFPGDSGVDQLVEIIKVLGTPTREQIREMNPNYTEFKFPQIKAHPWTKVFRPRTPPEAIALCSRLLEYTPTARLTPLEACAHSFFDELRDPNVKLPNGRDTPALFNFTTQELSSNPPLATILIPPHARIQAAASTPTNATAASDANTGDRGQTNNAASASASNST
How it was run: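 Single-concentration screen at 1 µM across a 456-kinase KINOMEscan panel. The read-out is Percent Control for each kinase.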

[12] = test system: Mast/stem cell growth factor receptor Kit (Homo sapiens), P10721 [D816H]; assay: Inhibition of human partial length KIT D816H mutant (I571 to D952 residues) expressed in HEK293 cells assessed as residual activity at 1000 nM after 30 mins by Kinomescan method relative to control; assay type: cell-based; how it was run: as §1
[13] = test system: Mast/stem cell growth factor receptor Kit (Homo sapiens), P10721 [V559D]; assay: Inhibition of human partial length KIT V559D mutant (Y545 to D952 residues) expressed in Escherichia coli BL21 assessed as residual activity at 1000 nM after 30 mins by Kinomescan method relative to control; how it was run: as §1
[14] = target: Tyrosine-protein kinase Lck (Homo sapiens) (UniProt P06239); assay: Inhibition of wild-type human partial length LCK (R207 to P509 residues) expressed in Escherichia coli BL21 assessed as residual activity at 1000 nM after 30 mins by Kinomescan method relative to control
[15] = target: Leukocyte tyrosine kinase receptor (Homo sapiens) (UniProt P29376); assay: Inhibition of wild-type human partial length LTK (P422 to S744 residues) expressed in Escherichia coli BL21 assessed as residual activity at 1000 nM after 30 mins by Kinomescan method relative to control
[16] = target: Serine/threonine-protein kinase MAK (Homo sapiens) (UniProt P20794); assay: Inhibition of wild-type human partial length MAK (M1 to P314 residues) expressed in Escherichia coli BL21 assessed as residual activity at 1000 nM after 30 mins by Kinomescan method relative to control
[17] = target: Serine/threonine-protein kinase Nek9 (Homo sapiens) (UniProt Q8TD19); assay: Inhibition of wild-type human partial length NEK9 (P32 to R328 residues) expressed in Escherichia coli BL21 assessed as residual activity at 1000 nM after 30 mins by Kinomescan method relative to control
Sequence of Serine/threonine-protein kinase Nek9 (Homo sapiens) (Q8TD19 whole entry, the tested form may be a part): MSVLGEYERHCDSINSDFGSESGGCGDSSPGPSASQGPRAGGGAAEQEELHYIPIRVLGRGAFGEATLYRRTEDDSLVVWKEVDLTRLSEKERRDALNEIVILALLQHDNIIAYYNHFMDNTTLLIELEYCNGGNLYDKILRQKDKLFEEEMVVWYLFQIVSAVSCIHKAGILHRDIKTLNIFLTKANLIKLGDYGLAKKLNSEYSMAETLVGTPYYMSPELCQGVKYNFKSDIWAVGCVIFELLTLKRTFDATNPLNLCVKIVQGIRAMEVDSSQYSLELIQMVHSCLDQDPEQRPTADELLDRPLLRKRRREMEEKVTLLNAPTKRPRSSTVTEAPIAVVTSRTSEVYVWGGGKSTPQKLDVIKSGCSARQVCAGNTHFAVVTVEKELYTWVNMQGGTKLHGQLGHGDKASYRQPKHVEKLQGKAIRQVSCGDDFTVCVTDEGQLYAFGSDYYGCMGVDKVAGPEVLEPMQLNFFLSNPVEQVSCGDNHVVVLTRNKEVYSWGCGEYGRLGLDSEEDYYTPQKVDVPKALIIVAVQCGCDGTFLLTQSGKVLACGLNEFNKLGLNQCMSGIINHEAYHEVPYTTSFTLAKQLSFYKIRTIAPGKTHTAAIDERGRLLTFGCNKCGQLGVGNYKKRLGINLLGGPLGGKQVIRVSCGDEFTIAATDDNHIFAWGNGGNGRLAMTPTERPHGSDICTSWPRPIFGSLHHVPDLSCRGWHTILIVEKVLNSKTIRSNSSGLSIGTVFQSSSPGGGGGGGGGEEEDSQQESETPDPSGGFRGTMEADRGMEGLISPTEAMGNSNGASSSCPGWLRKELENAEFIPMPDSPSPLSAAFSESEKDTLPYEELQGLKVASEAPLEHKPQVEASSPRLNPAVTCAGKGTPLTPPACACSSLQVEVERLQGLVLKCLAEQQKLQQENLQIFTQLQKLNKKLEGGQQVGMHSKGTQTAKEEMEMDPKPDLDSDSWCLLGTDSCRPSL

[18] = target: Phosphatidylinositol 4-phosphate 3-kinase C2 domain-containing subunit beta (Homo sapiens) (UniProt O00750); assay: Inhibition of wild-type human partial length PIK3C2B (M1 to L1634 residues) expressed in HEK293 cells assessed as residual activity at 1000 nM after 30 mins by Kinomescan method relative to control; assay type: cell-based
[19] = test system: Phosphatidylinositol 4,5-bisphosphate 3-kinase catalytic subunit alpha isoform (Homo sapiens), P42336 [M1043I]; assay: Inhibition of human partial length PIK3CA M1043I mutant (R108 to N1068 residues) expressed in HEK293 cells assessed as residual activity at 1000 nM after 30 mins by Kinomescan method relative to control; assay type: cell-based; how it was run: as §2
[20] = target: Protein kinase C eta type (Homo sapiens) (UniProt P24723); assay: Inhibition of wild-type human partial length PRKCH (S324 to P683 residues) expressed in Escherichia coli BL21 assessed as residual activity at 1000 nM after 30 mins by Kinomescan method relative to control
Sequence of Protein kinase C eta type (Homo sapiens) (P24723 whole entry, the tested form may be a part): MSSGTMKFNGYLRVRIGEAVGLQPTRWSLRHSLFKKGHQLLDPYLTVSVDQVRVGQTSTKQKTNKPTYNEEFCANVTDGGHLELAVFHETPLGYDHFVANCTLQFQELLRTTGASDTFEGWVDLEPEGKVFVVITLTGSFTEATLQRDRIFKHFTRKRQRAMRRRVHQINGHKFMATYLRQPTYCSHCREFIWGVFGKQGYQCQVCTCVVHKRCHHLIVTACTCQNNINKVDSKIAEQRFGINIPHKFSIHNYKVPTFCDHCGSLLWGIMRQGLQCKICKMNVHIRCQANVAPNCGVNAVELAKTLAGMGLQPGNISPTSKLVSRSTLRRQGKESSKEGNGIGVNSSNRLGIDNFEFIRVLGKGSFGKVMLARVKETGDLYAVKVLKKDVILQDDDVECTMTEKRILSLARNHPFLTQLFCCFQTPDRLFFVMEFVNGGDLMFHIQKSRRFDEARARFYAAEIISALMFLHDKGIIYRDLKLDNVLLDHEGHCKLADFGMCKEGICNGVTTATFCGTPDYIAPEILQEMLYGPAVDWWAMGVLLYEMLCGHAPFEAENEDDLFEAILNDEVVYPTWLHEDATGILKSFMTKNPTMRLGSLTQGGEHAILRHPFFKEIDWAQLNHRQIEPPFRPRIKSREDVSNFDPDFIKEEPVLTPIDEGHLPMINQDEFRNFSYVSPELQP

[21] = target: Activated CDC42 kinase 1 (Homo sapiens) (UniProt Q07912); assay: Inhibition of wild-type human partial length TNK2 (S159 to D474 residues) expressed in Escherichia coli BL21 assessed as residual activity at 1000 nM after 30 mins by Kinomescan method relative to control

COc1cc(OC)c(Cl)c(N2Cc3cnc(Nc4ccc(F)cc4)nc3N(C3CCN(C(=O)/C=C/CN(C)C)CC3)C2=O)c1Cl
Activity [1]: 100% | Activity [2]: 68% | Activity [3]: 100% | Activity [4]: 100% | Activity [5]: 96% | Activity [6]: 100% | Activity [7]: 85% | Activity [8]: 100% | Activity [9]: 1% | Activity [10]: 80% | Activity [11]: 100% | Activity [12]: 66% | Activity [13]: 11% | Activity [14]: 1.5% | Activity [15]: 95% | Activity [16]: 100% | Activity [17]: 100% | Activity [18]: 89% | Activity [19]: 95% | Activity [20]: 91% | Activity [21]: 100%
